Measured values pooled from the literature.
Protocols differ between the studies behind these lines.
Chrna7: Neuronal acetylcholine receptor subunit alpha-7 (Chrna7, Rattus norvegicus, UniProt Q05941)
ache: Acetylcholinesterase (ache, Electrophorus electricus, UniProt O42275)

SMILES | target | observed | action | method | notes | IC50 [µM]
CC(C)C[C@H](NC(=O)[C@H]1O[C@@H]1C(=O)O)C(=O)NCCCCN=C(N)N | Pro-cathepsin H (Homo sapiens, UniProt P09668) | enzyme activity | inhibitor |  |  | 0.025
COc1ccc2c3c([nH]c2c1)CCN(C)CC3 | Chrna7 | ion current | antagonist | two-electrode voltage clamp | oocytes | 10.2
C#CCN(C)CCCCCCCCOc1cccc(CN(C)c2c3c(nc4ccc(C)cc24)CCCC3)c1 | ache | enzyme activity | inhibitor | Ellman |  | 32.2
CNC(=O)c1ccc(-c2cnn3ccc(C(=O)N(C)c4ccc(Cl)c(C(=O)O)c4)cc23)cc1 | Ephrin type-A receptor 4 (EPHA4, Homo sapiens, UniProt P54764) | enzyme activity | inhibitor |  |  | > 30
C#CCN(C)CCCOc1cccc(CN(C)c2c3c(nc4ccc(C)cc24)CCCC3)c1 | ache | enzyme activity | inhibitor | Ellman |  | 5.36
CNC(=O)c1ccc(-c2cnn3ccc(C(=O)N(C)c4ccc(Cl)c(C(=O)OC)c4)cc23)cc1 | Tyrosine-protein kinase receptor UFO (AXL, Homo sapiens, UniProt P30530) | enzyme activity | inhibitor |  |  | > 30
CCCCCCCCCC(=O)N[C@@H](CCCN=C(N)N)C(=O)N[C@H](C(=O)N[C@@H](CCCCN)C(=O)N[C@@H](CCCN=C(N)N)C(=O)CCl)C(C)C | Furin (FURIN, Homo sapiens, UniProt P09958) | enzyme activity | inhibitor |  |  | 0.00134
COc1ccc2[nH]c3c(c2c1)CCN(C)CC3 | Chrna7 | ion current | antagonist | two-electrode voltage clamp | oocytes | 11.4
